Experimental data: ChEMBL document CHEMBL2150909, “Imidazo[1,2-a]pyridines: orally active positive allosteric modulators of the metabotropic glutamate 2 receptor” (J Med Chem, 2012)
Activity calls are given as the source filed them. The calls are words filed in the database; no cut-off is given here.

What was measured:
[1] = target: Metabotropic glutamate receptor 2 (Homo sapiens, UniProt Q14416); experiment: Agonist activity at human mGlu 2 expressed in CHO cells by PAM assay relative to glutamate; type: functional, cell-based
Procedure, shortened: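 The assay measured [35S]GTPγS binding to membranes from CHO cells expressing human mGluR2. Cells were butyrate-stimulated (5 mM, 24 h) before membranes were prepared. Membranes were preincubated for 30 min at 30 °C in HEPES pH 7.4 buffer (NaCl, MgCl2, 50 μM GDP) with compound (0.3 nM–50 μM, 11 concentrations) plus EC25 glutamate. [35S]GTPγS (0.1 nM final) was then added for 30 min at 30 °C. Bound label was collected by filtration and counted. Runs were done at least in triplicate with duplicate points, and a four-parameter logistic fit gave the values.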

[2] = Metabolic stability of human liver microsomes assessed as compound metabolized at 5 uM after 15 mins; type: ADME, Microsome; settings: read-out: Drug metabolism
Procedure, shortened: (§1)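 Test compound at 5 μM incubated 15 min with rat or human liver microsomes; read-out is percent of compound metabolized.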

[3] = Metabolic stability of Sprague-Dawley rat liver microsomes assessed as compound metabolized at 5 uM after 15 mins; type: ADME, Microsome; settings: read-out: Drug metabolism; procedure, shortened: as §1
[4] = target: Metabotropic glutamate receptor 1 (Homo sapiens) (UniProt Q13255); experiment: Agonist activity at human mGlu 1 expressed in HEK293 cells at 10 uM by Ca+2 assay; type: functional, cell-based
Procedure, shortened: (§2)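 Ca2+ assays on human mGlu1, mGlu3, mGlu5, mGlu7 or mGlu8 receptors, each expressed in HEK293 cells; compound tested at 10 μM for agonist and antagonist activity.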

[5] = target: Metabotropic glutamate receptor 3 (Homo sapiens) (UniProt Q14832); experiment: Agonist activity at human mGlu 3 expressed in HEK293 cells at 10 uM by Ca+2 assay; type: functional, cell-based; procedure, shortened: as §2
[6] = target: Metabotropic glutamate receptor 5 (Homo sapiens) (UniProt P41594); experiment: Agonist activity at human mGlu 5 expressed in HEK293 cells at 10 uM by Ca+2 assay; type: functional, cell-based; procedure, shortened: as §2
[7] = target: Metabotropic glutamate receptor 8 (Homo sapiens) (UniProt O00222); experiment: Agonist activity at human mGlu 8 expressed in HEK293 cells at 10 uM by Ca+2 assay; type: functional, cell-based; procedure, shortened: as §2
[8] = target: Metabotropic glutamate receptor 4 (Homo sapiens) (UniProt Q14833); experiment: Agonist activity at human mGlu 4 expressed in L929 cells assessed as [35S]GTPgammaS binding by liquid scintillation counting; type: functional, cell-based
Procedure, shortened: (§3)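 [35S]GTPγS functional assays on human mGlu4 or rat mGlu6 receptors expressed in L929 or CHO cells; agonist and antagonist modes tested at 10 μM.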

[9] = target: Metabotropic glutamate receptor 6 (Rattus norvegicus) (UniProt P35349); experiment: Agonist activity at rat mGlu 6 expressed in CHO cells assessed as [35S]GTPgammaS binding by liquid scintillation counting; type: functional, cell-based; procedure, shortened: as §3
[10] = Tmax in Sprague-Dawley rat at 10 mg/kg, po; type: ADME, organism-based; design: dose 10 mg/kg, route oral; settings: in vivo
Procedure, shortened: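 Rat pharmacokinetics in Sprague−Dawley rats: oral 10 mg/kg and intravenous 1.25 mg/kg, formulated in 20% HP-β-CD at pH 4. Plasma profiles used for Cmax, tmax, AUC0−inf and t1/2. Reported as geometric means of at least two runs ± SEM.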

[11] = AUC (0 to infinity) in Sprague-Dawley rat at 10 mg/kg, po; type: ADME, organism-based; design: time infinity, dose 10 mg/kg, route oral; settings: plasma
Procedure, shortened: (§4)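 Male Sprague-Dawley rats given 10 mg/kg orally and/or 1.25 mg/kg intravenously; compound formulated in 20% HP-β-CD at pH 4. Cmax, tmax, AUC0−inf, t1/2, clearance and oral bioavailability F derived from plasma levels; geometric mean of at least two runs ± SEM.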

[12] = Half life in Sprague-Dawley rat at 10 mg/kg, po; type: ADME, organism-based; design: dose 10 mg/kg, route oral; settings: in vivo; procedure, shortened: as §4
[13] = Drug uptake in Sprague-Dawley rat brain at 10 mg/kg, po after 1 hr; type: ADME, organism-based; design: dose 10 mg/kg, route oral; settings: read-out: Drug uptake
[14] = Drug uptake in Sprague-Dawley rat brain at 10 mg/kg, po after 2 hrs; type: ADME, organism-based; design: dose 10 mg/kg, route oral; settings: read-out: Drug uptake
[15] = Drug uptake in Sprague-Dawley rat brain at 10 mg/kg, po after 4 hrs; type: ADME, organism-based; design: dose 10 mg/kg, route oral; settings: read-out: Drug uptake
[16] = Plasma concentration in Sprague-Dawley rat at 10 mg/kg, po after 1 hr; type: ADME, organism-based; design: dose 10 mg/kg, route oral
[17] = Plasma concentration in Sprague-Dawley rat at 10 mg/kg, po after 2 hrs; type: ADME, organism-based; design: dose 10 mg/kg, route oral
[18] = Plasma concentration in Sprague-Dawley rat at 10 mg/kg, po after 4 hrs; type: ADME, organism-based; design: dose 10 mg/kg, route oral
Procedure, shortened: (§5)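 Oral dosing of Sprague−Dawley rats at 10 mg/kg, compound in 20% HP-β-CD at pH 4. Brain (ng/g) and plasma (ng/mL) concentrations sampled at the indicated time; brain-to-plasma ratio calculated. Geometric mean of at least two runs ± SEM.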

[19] = Ratio of drug level in brain to plasma of Sprague-Dawley rat at 10 mg/kg, po after 1 hr; type: ADME, organism-based; design: dose 10 mg/kg, route oral; settings: read-out: BPR; procedure, shortened: as §5
[20] = Ratio of drug level in brain to plasma of Sprague-Dawley rat at 10 mg/kg, po after 2 hrs; type: ADME, organism-based; design: dose 10 mg/kg, route oral; settings: read-out: BPR; procedure, shortened: as §5
[21] = Ratio of drug level in brain to plasma of Sprague-Dawley rat at 10 mg/kg, po after 4 hrs; type: ADME, organism-based; design: dose 10 mg/kg, route oral; settings: brain and plasma, read-out: BPR; procedure, shortened: as §5
[22] = target: Metabotropic glutamate receptor 1 (Homo sapiens) (UniProt Q13255); experiment: Antagonist activity at human mGlu 1 expressed in HEK293 cells at 10 uM by Ca+2 assay; type: functional, cell-based; procedure, shortened: as §2
[23] = target: Metabotropic glutamate receptor 3 (Homo sapiens) (UniProt Q14832); experiment: Antagonist activity at human mGlu 3 expressed in HEK293 cells at 10 uM by Ca+2 assay; type: functional, cell-based; procedure, shortened: as §2
[24] = target: Metabotropic glutamate receptor 5 (Homo sapiens) (UniProt P41594); experiment: Antagonist activity at human mGlu 5 expressed in HEK293 cells at 10 uM by Ca+2 assay; type: functional, cell-based; procedure, shortened: as §2
[25] = target: T1, Metabotropic glutamate receptor 7 (Homo sapiens, UniProt Q14831); experiment: Antagonist activity at human mGlu 7 expressed in HEK293 cells at 10 uM by Ca+2 assay; type: functional, cell-based; procedure, shortened: as §2
[26] = target: Metabotropic glutamate receptor 8 (Homo sapiens) (UniProt O00222); experiment: Antagonist activity at human mGlu 8 expressed in HEK293 cells at 10 uM by Ca+2 assay; type: functional, cell-based; procedure, shortened: as §2
[27] = target: Metabotropic glutamate receptor 4 (Homo sapiens) (UniProt Q14833); experiment: Antagonist activity at human mGlu 4 expressed in L929 cells assessed inhibition of [35S]GTPgammaS binding by liquid scintillation counting; type: functional, cell-based; procedure, shortened: as §3
[28] = target: Metabotropic glutamate receptor 6 (Rattus norvegicus) (UniProt P35349); experiment: Antagonist activity at rat mGlu 6 expressed in CHO cells assessed as inhibition of [35S]GTPgammaS binding by liquid scintillation counting; type: functional, cell-based; procedure, shortened: as §3
Rattus norvegicus [29] = experiment: Effect on sleep-wake cycle in Sprague-Dawley rat EEG model assessed as change in intermediate state at 10 mg/kg, po measured up to 20 hrs relative to control; type: functional, organism-based; design: dose 10 mg/kg
Procedure, shortened: (§6)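 Male Sprague-Dawley rats (250–300 g) implanted with EEG/EMG/EOG electrodes, 12 h light/dark cycle, n = 8 per group. Baseline 20 h recording after oral saline, then 20 h after oral 10 mg/kg or vehicle (20% CD + 2H2T). 2 s epochs scored into AW, PW, preREM, REM, lSWS, dSWS and averaged per 30 min. Latencies and transitions analysed; Wilcoxon−Mann−Whitney test vs vehicle.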

Rattus norvegicus [30] = experiment: Effect on sleep-wake cycle in Sprague-Dawley rat EEG model assessed as change in passive wake at 10 mg/kg, po measured up to 20 hrs relative to control; type: functional, organism-based; design: dose 10 mg/kg; procedure, shortened: as §6
Rattus norvegicus [31] = experiment: Effect on sleep-wake cycle in Sprague-Dawley rat EEG model assessed as change in active wake at 10 mg/kg, po measured up to 20 hrs relative to control; type: functional, organism-based; design: dose 10 mg/kg; procedure, shortened: as §6
Rattus norvegicus [32] = experiment: Effect on sleep-wake cycle in Sprague-Dawley rat EEG model assessed as increase in REM sleep onset latency at 10 mg/kg, po measured up to 2 hrs relative to control; type: functional, organism-based; design: dose 10 mg/kg; procedure, shortened: as §6
Rattus norvegicus [33] = experiment: Effect on sleep-wake cycle in Sprague-Dawley rat EEG model assessed as change in sleep variables at 10 mg/kg, po measured up to 20 hrs relative to control; type: functional, organism-based; design: dose 10 mg/kg; procedure, shortened: as §6
[34] = target: T1, Metabotropic glutamate receptor 7; experiment: Agonist activity at human mGlu 7 expressed in HEK293 cells at 10 uM by Ca+2 assay; type: functional, cell-based; procedure, shortened: as §2
[35] = Cmax in Sprague-Dawley rat at 10 mg/kg, po; type: ADME, organism-based; design: dose 10 mg/kg, route oral; settings: in vivo; procedure, shortened: as §4
Rattus norvegicus [36] = experiment: Effect on sleep-wake cycle in Sprague-Dawley rat EEG model assessed as suppression of REM sleep at 10 mg/kg, po measured up to 2 hrs relative to control; type: functional; procedure, shortened: as §6
Rattus norvegicus [37] = experiment: Effect on sleep-wake cycle in Sprague-Dawley rat EEG model assessed as change in light sleep at 10 mg/kg, po measured up to 20 hrs relative to control; type: functional, organism-based; design: dose 10 mg/kg; procedure, shortened: as §6
Rattus norvegicus [38] = experiment: Effect on sleep-wake cycle in Sprague-Dawley rat EEG model assessed as change in deep sleep at 10 mg/kg, po measured up to 20 hrs relative to control; type: functional, organism-based; design: dose 10 mg/kg; procedure, shortened: as §6
Rattus norvegicus [39] = experiment: Effect on sleep-wake cycle in Sprague-Dawley rat EEG model assessed as effect on different vigilance states at 10 mg/kg, po measured up to 20 hrs relative to control; type: functional, organism-based; design: dose 10 mg/kg; procedure, shortened: as §6
Rattus norvegicus [40] = experiment: Effect on sleep-wake cycle in Sprague-Dawley rat EEG model assessed as change in transition from sleep states toward waking at 10 mg/kg, po measured up to 20 hrs relative to control; type: functional, organism-based; design: dose 10 mg/kg; procedure, shortened: as §6

Metabotropic glutamate receptor 3 (Homo sapiens), sequence (Q14832 23-879 limits assumed): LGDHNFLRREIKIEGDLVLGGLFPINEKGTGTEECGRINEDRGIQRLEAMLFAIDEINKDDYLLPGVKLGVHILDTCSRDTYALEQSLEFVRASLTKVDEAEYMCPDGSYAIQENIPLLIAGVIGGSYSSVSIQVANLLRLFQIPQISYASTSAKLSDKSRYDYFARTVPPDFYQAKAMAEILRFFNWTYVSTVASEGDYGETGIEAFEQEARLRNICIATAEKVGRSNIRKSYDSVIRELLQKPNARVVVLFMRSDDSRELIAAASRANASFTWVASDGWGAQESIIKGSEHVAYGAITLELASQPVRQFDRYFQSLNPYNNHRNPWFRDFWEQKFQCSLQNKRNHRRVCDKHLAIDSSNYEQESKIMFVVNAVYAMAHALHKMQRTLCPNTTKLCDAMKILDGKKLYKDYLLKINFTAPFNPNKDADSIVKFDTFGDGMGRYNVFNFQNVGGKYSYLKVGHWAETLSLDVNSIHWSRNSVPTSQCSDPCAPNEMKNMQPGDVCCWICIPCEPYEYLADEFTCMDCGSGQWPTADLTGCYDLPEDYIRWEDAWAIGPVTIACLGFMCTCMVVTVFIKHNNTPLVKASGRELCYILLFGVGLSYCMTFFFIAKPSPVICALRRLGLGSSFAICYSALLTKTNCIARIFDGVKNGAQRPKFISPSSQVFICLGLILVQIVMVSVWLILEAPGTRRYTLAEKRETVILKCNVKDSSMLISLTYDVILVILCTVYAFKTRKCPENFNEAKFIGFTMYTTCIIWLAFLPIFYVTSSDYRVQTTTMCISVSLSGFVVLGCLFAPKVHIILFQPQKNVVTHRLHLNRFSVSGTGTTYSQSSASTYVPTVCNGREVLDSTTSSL
Metabotropic glutamate receptor 4 (Homo sapiens), sequence (Q14833 whole entry): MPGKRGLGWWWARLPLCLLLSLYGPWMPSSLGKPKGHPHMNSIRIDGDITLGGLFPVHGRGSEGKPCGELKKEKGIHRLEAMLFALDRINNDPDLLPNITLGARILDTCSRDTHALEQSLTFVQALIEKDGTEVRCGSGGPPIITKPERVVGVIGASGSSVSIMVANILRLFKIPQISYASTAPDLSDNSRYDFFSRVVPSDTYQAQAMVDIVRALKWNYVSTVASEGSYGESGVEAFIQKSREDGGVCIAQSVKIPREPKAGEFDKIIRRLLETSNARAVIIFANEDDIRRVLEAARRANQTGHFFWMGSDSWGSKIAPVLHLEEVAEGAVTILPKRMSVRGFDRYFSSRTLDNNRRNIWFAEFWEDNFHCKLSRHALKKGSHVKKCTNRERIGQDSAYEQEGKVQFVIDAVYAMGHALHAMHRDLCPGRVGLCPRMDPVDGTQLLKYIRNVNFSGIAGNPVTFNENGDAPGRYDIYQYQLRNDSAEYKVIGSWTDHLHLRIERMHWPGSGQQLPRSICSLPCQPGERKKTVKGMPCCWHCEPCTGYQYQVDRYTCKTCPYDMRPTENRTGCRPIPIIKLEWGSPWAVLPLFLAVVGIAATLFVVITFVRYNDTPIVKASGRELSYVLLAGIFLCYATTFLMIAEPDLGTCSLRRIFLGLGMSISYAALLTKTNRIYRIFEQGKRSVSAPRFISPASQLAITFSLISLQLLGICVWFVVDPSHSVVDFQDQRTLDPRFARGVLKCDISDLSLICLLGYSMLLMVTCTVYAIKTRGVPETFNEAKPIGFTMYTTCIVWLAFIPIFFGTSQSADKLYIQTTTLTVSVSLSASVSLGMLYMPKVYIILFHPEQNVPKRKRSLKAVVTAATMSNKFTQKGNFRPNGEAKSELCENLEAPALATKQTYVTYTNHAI
Metabotropic glutamate receptor 1 (Homo sapiens), sequence (Q13255 19-1194 limits assumed): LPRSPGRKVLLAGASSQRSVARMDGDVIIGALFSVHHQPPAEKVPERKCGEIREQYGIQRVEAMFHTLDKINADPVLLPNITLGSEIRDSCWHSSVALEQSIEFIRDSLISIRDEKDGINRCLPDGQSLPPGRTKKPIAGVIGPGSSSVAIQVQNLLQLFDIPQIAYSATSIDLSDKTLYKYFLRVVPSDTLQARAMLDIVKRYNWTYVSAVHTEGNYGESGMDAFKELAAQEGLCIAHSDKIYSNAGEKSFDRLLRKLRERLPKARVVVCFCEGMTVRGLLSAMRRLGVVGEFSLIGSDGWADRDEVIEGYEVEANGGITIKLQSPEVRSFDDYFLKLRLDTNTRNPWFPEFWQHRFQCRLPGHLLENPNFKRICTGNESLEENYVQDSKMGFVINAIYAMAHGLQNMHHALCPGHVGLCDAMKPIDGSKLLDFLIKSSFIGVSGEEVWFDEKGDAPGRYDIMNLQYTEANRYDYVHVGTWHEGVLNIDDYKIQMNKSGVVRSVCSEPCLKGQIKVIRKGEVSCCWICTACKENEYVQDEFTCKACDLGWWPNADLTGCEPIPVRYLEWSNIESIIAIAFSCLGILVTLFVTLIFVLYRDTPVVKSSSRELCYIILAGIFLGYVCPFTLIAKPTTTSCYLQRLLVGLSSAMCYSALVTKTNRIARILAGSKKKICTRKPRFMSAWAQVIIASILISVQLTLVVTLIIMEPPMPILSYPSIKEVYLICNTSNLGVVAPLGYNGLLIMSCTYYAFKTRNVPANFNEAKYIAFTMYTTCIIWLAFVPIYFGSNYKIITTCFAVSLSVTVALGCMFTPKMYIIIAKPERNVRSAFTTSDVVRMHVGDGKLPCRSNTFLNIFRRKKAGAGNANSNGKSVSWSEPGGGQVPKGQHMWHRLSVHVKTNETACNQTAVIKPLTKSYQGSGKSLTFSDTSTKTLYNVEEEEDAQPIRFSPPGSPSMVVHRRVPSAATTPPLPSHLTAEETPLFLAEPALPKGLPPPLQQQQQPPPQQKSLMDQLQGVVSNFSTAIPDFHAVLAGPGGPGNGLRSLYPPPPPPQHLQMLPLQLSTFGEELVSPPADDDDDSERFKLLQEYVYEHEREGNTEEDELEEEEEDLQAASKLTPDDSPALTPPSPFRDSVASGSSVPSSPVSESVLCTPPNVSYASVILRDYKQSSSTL
Metabotropic glutamate receptor 6 (Rattus norvegicus), sequence (P35349 whole entry): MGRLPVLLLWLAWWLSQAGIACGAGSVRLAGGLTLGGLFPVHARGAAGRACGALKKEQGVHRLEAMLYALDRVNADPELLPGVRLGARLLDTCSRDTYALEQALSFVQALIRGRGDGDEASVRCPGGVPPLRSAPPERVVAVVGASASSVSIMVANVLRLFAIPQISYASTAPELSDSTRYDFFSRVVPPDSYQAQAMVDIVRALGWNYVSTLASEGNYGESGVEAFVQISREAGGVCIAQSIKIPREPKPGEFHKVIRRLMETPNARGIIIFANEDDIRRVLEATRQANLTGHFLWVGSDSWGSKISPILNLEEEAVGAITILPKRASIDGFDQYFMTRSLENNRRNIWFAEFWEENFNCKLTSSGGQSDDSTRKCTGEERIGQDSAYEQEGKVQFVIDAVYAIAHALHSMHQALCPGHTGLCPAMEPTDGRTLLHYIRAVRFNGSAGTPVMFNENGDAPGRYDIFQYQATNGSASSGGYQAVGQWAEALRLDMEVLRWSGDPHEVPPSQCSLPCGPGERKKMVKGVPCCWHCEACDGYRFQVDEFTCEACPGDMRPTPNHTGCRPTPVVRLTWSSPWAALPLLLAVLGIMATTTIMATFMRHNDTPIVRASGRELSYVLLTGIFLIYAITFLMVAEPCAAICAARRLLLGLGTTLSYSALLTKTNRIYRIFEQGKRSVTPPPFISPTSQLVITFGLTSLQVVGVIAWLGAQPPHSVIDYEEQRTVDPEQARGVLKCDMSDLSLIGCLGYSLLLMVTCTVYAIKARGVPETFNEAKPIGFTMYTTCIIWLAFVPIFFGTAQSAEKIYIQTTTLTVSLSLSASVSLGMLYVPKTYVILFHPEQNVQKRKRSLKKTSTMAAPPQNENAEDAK
Metabotropic glutamate receptor 5 (Homo sapiens), sequence (P41594 21-1212 limits assumed): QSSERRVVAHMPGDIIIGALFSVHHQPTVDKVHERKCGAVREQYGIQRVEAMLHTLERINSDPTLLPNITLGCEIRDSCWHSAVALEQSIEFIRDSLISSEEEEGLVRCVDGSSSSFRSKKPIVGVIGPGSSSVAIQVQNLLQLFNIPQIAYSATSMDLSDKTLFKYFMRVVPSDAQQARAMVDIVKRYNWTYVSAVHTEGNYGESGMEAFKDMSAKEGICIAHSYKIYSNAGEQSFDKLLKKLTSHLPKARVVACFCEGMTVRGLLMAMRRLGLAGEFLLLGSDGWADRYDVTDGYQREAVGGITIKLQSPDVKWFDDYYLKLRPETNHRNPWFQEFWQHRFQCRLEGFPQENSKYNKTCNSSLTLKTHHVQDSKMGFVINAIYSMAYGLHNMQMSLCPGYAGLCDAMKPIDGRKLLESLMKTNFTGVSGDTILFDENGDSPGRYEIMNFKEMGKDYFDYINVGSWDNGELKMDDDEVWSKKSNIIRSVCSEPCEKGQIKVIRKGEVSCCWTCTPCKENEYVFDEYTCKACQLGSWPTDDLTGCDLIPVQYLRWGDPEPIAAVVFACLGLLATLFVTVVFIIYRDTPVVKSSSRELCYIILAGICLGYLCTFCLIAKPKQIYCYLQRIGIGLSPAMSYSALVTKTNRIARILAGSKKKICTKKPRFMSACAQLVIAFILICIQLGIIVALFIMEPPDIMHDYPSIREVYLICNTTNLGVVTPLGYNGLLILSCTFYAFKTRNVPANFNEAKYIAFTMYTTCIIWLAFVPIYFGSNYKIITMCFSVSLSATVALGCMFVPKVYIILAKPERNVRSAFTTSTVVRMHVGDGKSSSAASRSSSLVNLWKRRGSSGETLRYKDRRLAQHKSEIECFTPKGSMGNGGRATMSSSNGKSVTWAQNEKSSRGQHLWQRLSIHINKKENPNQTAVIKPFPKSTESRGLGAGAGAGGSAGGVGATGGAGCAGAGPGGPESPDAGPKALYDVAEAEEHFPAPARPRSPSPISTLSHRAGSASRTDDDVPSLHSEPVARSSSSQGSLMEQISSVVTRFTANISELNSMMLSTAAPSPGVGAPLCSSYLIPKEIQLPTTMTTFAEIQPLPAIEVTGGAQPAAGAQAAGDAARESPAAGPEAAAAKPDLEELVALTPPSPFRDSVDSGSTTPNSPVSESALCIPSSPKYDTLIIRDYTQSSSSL

Question: Which Emax [1] does the source give for `FC(F)(F)Cc1cnc2c(Cl)c(-c3cc(Cl)c4[nH]ccc4c3)ccn12` here?
Answer: 217%

Question: And the metabolised at 0.25 h, 5 µM [2]?
Answer: 10%

Question: And the metabolised at 0.25 h, 5 µM [3]?
Answer: 21%

Question: What about the Activity [4] of the same compound?
Answer: inactive

Question: What about the Activity [5] of the same compound?
Answer: inactive

Question: And the Activity [6]?
Answer: inactive

Question: And the Activity [7]?
Answer: inactive

Question: What about the Activity [8] of the same compound?
Answer: inactive

Question: What about the Activity [9] of the same compound?
Answer: inactive

Question: And the Tmax [10]?
Answer: 0.8 h

Question: What about the AUC(0-inf) [11] of the same compound?
Answer: 1980 ng·h/mL

Question: What about the half-life [12] of the same compound?
Answer: 2 h

Question: What about the concentration at 1 h [13] of the same compound?
Answer: 538 ng/g

Question: What about the concentration at 2 h [14] of the same compound?
Answer: 441 ng/g

Question: And the concentration at 4 h [15]?
Answer: 126 ng/g

Question: What about the concentration at 1 h [16] of the same compound?
Answer: 414 ng/mL

Question: And the concentration at 2 h [17]?
Answer: 364 ng/mL

Question: And the concentration at 4 h [18]?
Answer: 168 ng/mL

Question: And the Kp at 1 h [19]?
Answer: 1.3

Question: And the Kp at 2 h [20]?
Answer: 1.2

Question: What about the Kp at 4 h [21] of the same compound?
Answer: 0.8

Question: What about the Activity [22] of the same compound?
Answer: inactive

Question: What about the Activity [23] of the same compound?
Answer: inactive

Question: And the Activity [24]?
Answer: inactive

Question: What about the Activity [25] of the same compound?
Answer: inactive

Question: And the Activity [26]?
Answer: inactive

Question: What about the Activity [27] of the same compound?
Answer: inactive

Question: What about the Activity [28] of the same compound?
Answer: inactive

Question: What about the Activity (Rattus norvegicus [29]) of the same compound?
Answer: inactive

Question: And the Activity (Rattus norvegicus [30])?
Answer: inactive

Question: What about the Activity (Rattus norvegicus [31]) of the same compound?
Answer: inactive

Question: And the Activity (Rattus norvegicus [32])?
Answer: Active

Question: And the Activity (Rattus norvegicus [33])?
Answer: inactive

Question: And the Activity [34]?
Answer: inactive

Question: What about the Cmax [35] of the same compound?
Answer: 534 ng/mL

Question: And the Activity (Rattus norvegicus [36])?
Answer: 57%

Question: What about the Activity (Rattus norvegicus [37]) of the same compound?
Answer: inactive

Question: What about the Activity (Rattus norvegicus [38]) of the same compound?
Answer: inactive

Question: What about the Activity (Rattus norvegicus [39]) of the same compound?
Answer: inactive

Question: And the Activity (Rattus norvegicus [40])?
Answer: inactive
